# Experiments:
# [1] = Displacement of [3H]-CGP-39653 from NMDA receptor in Sprague-Dawley rat brain synaptosomes after 60 mins by scintillation counting method; type: subcellular
# [2] = molecular target: Glutamate receptor ionotropic, kainate 1 (Rattus norvegicus, UniProt P22756); assay: Displacement of [3H]-SYM2081 from recombinant homomeric rat GluK1 (Q)1b receptor expressed in baculovirus infected Sf9 insect cell membranes by scintillation counting method
# [3] = molecular target: Glutamate receptor ionotropic, kainate 2 (Rattus norvegicus, UniProt P42260); assay: Displacement of [3H]-KA from recombinant homomeric rat GluK2 (V,C,R)a receptor expressed in baculovirus infected Sf9 insect cell membranes by scintillation counting method
# Sequence of Glutamate receptor ionotropic, kainate 2 (P42260 whole entry): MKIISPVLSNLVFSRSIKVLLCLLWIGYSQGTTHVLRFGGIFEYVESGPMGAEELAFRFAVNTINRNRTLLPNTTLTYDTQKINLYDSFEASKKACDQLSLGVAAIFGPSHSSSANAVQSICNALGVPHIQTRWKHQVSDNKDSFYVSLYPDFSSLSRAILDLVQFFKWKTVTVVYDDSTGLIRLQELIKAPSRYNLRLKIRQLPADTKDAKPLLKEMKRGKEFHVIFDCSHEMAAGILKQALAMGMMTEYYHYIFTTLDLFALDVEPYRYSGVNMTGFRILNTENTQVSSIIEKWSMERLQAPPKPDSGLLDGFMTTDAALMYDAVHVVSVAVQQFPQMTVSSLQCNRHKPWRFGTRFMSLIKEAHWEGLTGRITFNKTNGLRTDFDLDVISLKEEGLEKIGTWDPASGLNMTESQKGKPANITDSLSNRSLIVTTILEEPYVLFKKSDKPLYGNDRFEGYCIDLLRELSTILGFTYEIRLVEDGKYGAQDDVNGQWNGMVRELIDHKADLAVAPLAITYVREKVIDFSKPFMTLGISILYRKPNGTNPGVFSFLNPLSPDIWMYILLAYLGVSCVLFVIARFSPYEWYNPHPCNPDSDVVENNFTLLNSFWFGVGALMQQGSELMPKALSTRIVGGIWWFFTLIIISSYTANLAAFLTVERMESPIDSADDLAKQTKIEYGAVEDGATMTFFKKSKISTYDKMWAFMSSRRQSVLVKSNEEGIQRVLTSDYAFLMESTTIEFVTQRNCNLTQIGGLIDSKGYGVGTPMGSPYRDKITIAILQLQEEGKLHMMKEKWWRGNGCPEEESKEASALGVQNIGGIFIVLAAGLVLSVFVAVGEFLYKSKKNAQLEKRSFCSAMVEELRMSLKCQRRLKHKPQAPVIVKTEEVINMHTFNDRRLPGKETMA
# [4] = molecular target: Ionotropic glutamate receptor NMDA 1/2D (Rattus norvegicus, UniProt P35439+Q62645); assay: Antagonist activity at recombinant rat GluN1a/GluN2D expressed in Xenopus laevis oocytes assessed as inhibition of glycine/glutamate-mediated current responses by two-electrode voltage clamp method; type: cell-based
# Sequence of Ionotropic glutamate receptor NMDA 1/2D (Q62645 whole entry, other chains not shown): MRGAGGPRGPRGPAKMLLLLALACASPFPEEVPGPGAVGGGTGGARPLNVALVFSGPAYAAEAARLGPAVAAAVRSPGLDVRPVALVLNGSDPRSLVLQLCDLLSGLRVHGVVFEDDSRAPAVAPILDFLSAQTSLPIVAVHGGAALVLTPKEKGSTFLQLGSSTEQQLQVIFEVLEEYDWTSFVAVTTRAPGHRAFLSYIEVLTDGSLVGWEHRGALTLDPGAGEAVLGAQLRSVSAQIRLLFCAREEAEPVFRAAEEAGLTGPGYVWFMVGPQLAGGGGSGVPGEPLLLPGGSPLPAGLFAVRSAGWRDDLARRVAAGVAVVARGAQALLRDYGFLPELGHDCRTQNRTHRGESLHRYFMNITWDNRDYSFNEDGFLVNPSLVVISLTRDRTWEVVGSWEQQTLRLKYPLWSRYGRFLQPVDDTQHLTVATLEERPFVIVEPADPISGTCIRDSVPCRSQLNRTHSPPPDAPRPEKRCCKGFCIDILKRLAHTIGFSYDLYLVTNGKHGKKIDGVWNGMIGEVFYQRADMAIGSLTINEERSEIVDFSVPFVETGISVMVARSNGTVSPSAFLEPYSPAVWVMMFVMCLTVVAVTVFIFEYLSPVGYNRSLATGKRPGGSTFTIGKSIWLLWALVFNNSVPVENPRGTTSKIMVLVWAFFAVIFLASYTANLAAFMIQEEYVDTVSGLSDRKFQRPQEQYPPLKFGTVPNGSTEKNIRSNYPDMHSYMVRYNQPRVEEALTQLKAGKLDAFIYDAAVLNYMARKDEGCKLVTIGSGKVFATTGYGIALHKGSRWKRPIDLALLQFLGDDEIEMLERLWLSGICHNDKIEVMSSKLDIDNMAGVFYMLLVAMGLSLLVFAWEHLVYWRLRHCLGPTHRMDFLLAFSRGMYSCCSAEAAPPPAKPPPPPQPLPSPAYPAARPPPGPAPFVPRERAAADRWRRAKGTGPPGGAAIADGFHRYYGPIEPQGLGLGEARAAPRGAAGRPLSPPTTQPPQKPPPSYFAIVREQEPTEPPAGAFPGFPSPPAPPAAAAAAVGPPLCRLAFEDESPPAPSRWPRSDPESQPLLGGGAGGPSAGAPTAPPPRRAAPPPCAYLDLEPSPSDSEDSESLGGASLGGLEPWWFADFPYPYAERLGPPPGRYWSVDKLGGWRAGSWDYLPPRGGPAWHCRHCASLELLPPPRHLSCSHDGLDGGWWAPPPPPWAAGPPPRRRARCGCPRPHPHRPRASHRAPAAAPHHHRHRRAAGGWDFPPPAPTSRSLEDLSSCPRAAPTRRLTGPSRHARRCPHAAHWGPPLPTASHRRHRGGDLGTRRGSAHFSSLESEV
# In short: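 Xenopus oocytes were injected with rat GluN1 and GluN2A–D cRNA (1:2) and recorded 2–6 days later by TEVC at room temperature, −40 mV, in Ba2+-containing recording solution, pH 7.4. Currents were evoked by 100 μM glycine plus glutamate at 2–3× EC50: 10 μM for GluN2A, 3 μM for GluN2B and GluN2C, 1 μM for GluN2D. IC50 from Hill fits per oocyte; Ki estimated.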
# [5] = test system: Plasma; assay: Tmax in mouse plasma at 10 mg/kg, ip administered as bolus dose by LC-MS/MS analysis; type: ADME, organism-based; details: in vivo
# In short: (§1)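 Adult male mice (25 ± 5 g) given a single 10 mg/kg i.p. bolus, prepared as a 5.0 mM solution in 0.9% NaCl. Animals were decapitated at five time points between 10 and 240 min. Plasma was precipitated with acetonitrile containing internal standard. Brain and liver were homogenized in water (1:3) and precipitated the same way. Analysis by LC-MS/MS, with AUC0–240, Cmax, tmax, t½β and liver/plasma ratio derived from the concentration-time data.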
# [6] = test system: Liver; assay: Cmax in mouse liver at 10 mg/kg, ip administered as bolus dose by LC-MS/MS analysis; type: ADME, organism-based; set-up: dose 10 mg/kg, route intraperitoneal; details: in vivo; in short: as §1
# [7] = test system: Liver; assay: Elimination half life in mouse liver at 10 mg/kg, ip administered as bolus dose by LC-MS/MS analysis; type: ADME, organism-based; details: in vivo; in short: as §1
# [8] = species on record: Mus musculus; assay: Antagonist activity at NMDA receptor in Nras driven p53 deficient mouse HCC cell membranes assessed as LPS-stimulated PGE2 levels at 10 uM after 24 hrs by LC-MS/MS method (reference value: 162 +/- 7%); set-up: scale not given: the % may be the effect or the level left
# In short: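 Mouse Nras-driven p53−/− HCC cells in DMEM with 2 mM L-glutamine, 10% heat-inactivated FBS and penicillin/streptomycin. Cells incubated 24 h with or without antagonist, either without LPS or with 2.5 μg/mL LPS in the growth medium. Cells washed three times with ice-cold HBSS and lysed in acetonitrile on ice. PGE₂ in lysates measured by LC-MS/MS (LLOQ 1 nM) and expressed as % of control; n=3.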
# [9] = test system: Brain; assay: AUC (0 to 240 mins) in mouse brain at 10 mg/kg, ip administered as bolus dose by LC-MS/MS analysis; type: ADME, organism-based; set-up: dose 10 mg/kg, time < 4 hr, route intraperitoneal; details: in vivo, 4 h; in short: as §1
# [10] = test system: Brain; assay: Cmax in mouse brain at 10 mg/kg, ip administered as bolus dose measured at 30 mins by LC-MS/MS analysis; type: ADME, organism-based; set-up: dose 10 mg/kg, route intraperitoneal; details: in vivo, 0.5 h; in short: as §1
# [11] = species on record: Mus musculus; assay: Antagonist activity at NMDA receptor in Nras driven p53 deficient mouse HCC cell membranes assessed as PGE2 levels at 100 uM after 24 hrs by LC-MS/MS method relative to control; set-up: scale not given: the % may be the effect or the level left
# In short: (§2)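 Nras-driven p53−/− mouse HCC cells in DMEM/10% FBS were incubated 24 h with or without 100 μM compound. This was done without LPS and with LPS (2.5 μg/mL) in the growth medium. Cells were washed with ice-cold HBSS and lysed in acetonitrile on ice. PGE2 in the lysates was quantified by LC-MS/MS and expressed as % of control. Mean ± SEM, n=3; one-way ANOVA/Tukey.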
# [12] = species on record: Mus musculus; assay: Antagonist activity at NMDA receptor in Nras driven p53 deficient mouse HCC cell membranes assessed as LPS-stimulated PGE2 levels at 100 uM after 24 hrs by LC-MS/MS method (reference value: 162 +/- 7%); set-up: scale not given: the % may be the effect or the level left; in short: as §2
# [13] = species on record: Mus musculus; assay: Antagonist activity at NMDA receptor in Nras driven p53 deficient mouse HCC cell membranes assessed as Abcb1 protein expression levels at 10 uM by […] analysis relative to control; set-up: scale not given: the % may be the effect or the level left
# In short: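 Mouse Nras-driven p53−/− HCC cells in DMEM with 10% FBS, exposed 48 h with or without 10 μM antagonist, washed, pelleted and snap-frozen. Crude membrane fraction isolated. 50 μg protein reduced, alkylated, precipitated, then Lys-C digested (3 h, rt) and trypsin digested (1:100, 37°C, 16 h). One unique peptide per transporter quantified by multiplexed SRM/MRM LC-MS/MS against stable isotope-labelled standards. Unpaired two-tailed t-test versus control, n=4.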
# [14] = species on record: Mus musculus; assay: Antagonist activity at NMDA receptor in Nras driven p53 deficient mouse HCC cell membranes assessed as Slc7a5 protein expression levels at 10 uM by SMR/MRM analysis relative to control; set-up: scale not given: the % may be the effect or the level left
# In short: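 Nras p53−/− mouse HCC cells were exposed to 10 μM for 48 h, washed, and pelleted. Crude membrane fractions (50 μg protein) were denatured in guanidine, reduced/alkylated and precipitated. They were then digested with Lys-C (rt, 3 h) and trypsin (37 °C, 16 h) with stable-isotope peptide standards. Slc7a5 was quantified by multiplexed SRM/MRM LC-MS/MS, one unique peptide per protein. Mean ± SEM, n=4, versus control.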
# [15] = species on record: Mus musculus; assay: (§3) Antagonist activity at NMDA receptor in Nras driven p53 deficient mouse HCC cell membranes assessed as decrease in Abcb1/Abcg2 protein expression levels by measuring sorafenib accumulation at 10 uM preincubated for 24 hrs followed by compound wash out and addition of sorafenib measured after 30 mins by LC/MS-MS method relative to control; set-up: scale not given: the % may be the effect or the level left
# In short: (§4)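 Nras p53−/− HCC cells (1 × 10⁵/well) were pretreated 24 h with or without 10 μM. They were then washed 3× in warm HBSS (choline chloride, pH 7.4) and incubated at 37 °C with probe in HBSS. Incubation was 30 min for [3H]-digoxin, 20 μM fluorescein or 10 μM sorafenib, and 5 min for [14C]-L-leucine or [14C]-D-glucose. Cells were washed ice-cold and lysed in 0.1 M NaOH. Read-out was scintillation, fluorescence or LC-MS/MS, normalized to protein.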
# [16] = species on record: Mus musculus; assay: as §3, with “Slc2a1” for “Abcb1/Abcg2”, “[14C]-D-glucose” for “sorafenib”, “5” for “30”, “scintillation counting” for “LC/MS-MS”; set-up: scale not given: the % may be the effect or the level left; in short: as §4
# [17] = species on record: Mus musculus; assay: as §3, with “Slc7a5” for “Abcb1/Abcg2”, “[14C]-L-leucine” for “sorafenib”, “5” for “30”, “scintillation counting” for “LC/MS-MS”; set-up: scale not given: the % may be the effect or the level left; in short: as §4
# [18] = species on record: Mus musculus; assay: Antagonist activity at NMDA receptor in Nras driven p53 deficient mouse HCC cell membranes assessed as potentiation of 2.5 uM sorafenib-mediated antiproliferative activity by measuring cell viability at 100 uM after 72 hrs by resazurin assay (reference value: […] +/- […]%)
# [19] = test system: Brain; assay: Drug uptake in mouse brain at 100 uM administered via perfusion; details: in vivo, other
# Sequence of Glutamate receptor ionotropic, kainate 1 (P22756 whole entry): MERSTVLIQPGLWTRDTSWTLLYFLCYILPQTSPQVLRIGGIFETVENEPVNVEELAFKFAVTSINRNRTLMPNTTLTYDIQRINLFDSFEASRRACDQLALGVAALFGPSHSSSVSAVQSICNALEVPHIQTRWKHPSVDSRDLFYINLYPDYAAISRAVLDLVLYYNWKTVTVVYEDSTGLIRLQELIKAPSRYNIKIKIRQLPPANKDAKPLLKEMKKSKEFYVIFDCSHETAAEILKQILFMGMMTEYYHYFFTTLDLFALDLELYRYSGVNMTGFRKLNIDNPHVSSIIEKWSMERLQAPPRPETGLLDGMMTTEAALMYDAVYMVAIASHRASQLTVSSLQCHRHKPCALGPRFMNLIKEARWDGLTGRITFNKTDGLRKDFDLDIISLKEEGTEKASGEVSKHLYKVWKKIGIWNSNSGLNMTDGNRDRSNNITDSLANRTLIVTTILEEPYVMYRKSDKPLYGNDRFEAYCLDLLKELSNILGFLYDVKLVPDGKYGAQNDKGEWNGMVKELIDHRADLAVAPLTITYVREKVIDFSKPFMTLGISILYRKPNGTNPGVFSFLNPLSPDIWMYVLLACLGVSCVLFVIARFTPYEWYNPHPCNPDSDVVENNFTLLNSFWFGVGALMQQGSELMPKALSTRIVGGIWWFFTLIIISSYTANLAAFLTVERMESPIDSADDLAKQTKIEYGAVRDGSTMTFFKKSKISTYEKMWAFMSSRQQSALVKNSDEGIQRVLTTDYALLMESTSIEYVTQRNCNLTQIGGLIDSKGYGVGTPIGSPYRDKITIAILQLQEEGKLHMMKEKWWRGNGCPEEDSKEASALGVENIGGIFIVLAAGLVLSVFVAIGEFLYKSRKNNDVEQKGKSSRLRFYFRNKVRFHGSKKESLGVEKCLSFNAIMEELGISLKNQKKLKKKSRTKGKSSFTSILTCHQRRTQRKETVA
structure (smiles),measurement,setting,value
Cl.O=C(O)c1cc([C@H]2CCN[C@@H]2C(=O)O)ccc1Cl,Ki,[1],630 nM
same,pKi,[1],6.22
same,Ki,[2],154 µM
same,Ki,[3],> 100 µM
same,IC50,[4],170 µM
same,Ki,[4],41 µM
same,Tmax,[5],15 min
same,Cmax,[6],8.7 nmol/g
same,beta t1/2,[7],36 min
same,Activity,[8],127%
same,AUC,[9],13 nmol·min/g
same,Cmax,[10],0.3 nmol/g
same,Activity,[11],48%
same,Activity,[12],96%
same,Activity,[13],39%
same,Activity,[14],24%
same,Activity,[15],152%
same,Activity,[16],84%
same,Activity,[17],81%
same,Activity,[18],30%
same,Drug uptake,[19],5 pmol/g
